These results are taken from ChEMBL document CHEMBL3286196 (J Med Chem, 2014).

For experiment [1], the species on record is Rattus norvegicus. Briefly: Binding affinity to NADPH-reduced rat recombinant wild type TrxR after 30 mins by SDS-PAGE. The method, boiled down:
(§1)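 Proteins were reduced, then incubated with the labelling compound for 30 min at room temperature. Samples were separated by SDS-PAGE. The gel was imaged by fluorescence and then stained with Coomassie Blue.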

Experiment [2] relates to T1, Thioredoxin reductase 1, cytoplasmic (Rattus norvegicus), O89049 [U498C].
T1 sequence (whole entry): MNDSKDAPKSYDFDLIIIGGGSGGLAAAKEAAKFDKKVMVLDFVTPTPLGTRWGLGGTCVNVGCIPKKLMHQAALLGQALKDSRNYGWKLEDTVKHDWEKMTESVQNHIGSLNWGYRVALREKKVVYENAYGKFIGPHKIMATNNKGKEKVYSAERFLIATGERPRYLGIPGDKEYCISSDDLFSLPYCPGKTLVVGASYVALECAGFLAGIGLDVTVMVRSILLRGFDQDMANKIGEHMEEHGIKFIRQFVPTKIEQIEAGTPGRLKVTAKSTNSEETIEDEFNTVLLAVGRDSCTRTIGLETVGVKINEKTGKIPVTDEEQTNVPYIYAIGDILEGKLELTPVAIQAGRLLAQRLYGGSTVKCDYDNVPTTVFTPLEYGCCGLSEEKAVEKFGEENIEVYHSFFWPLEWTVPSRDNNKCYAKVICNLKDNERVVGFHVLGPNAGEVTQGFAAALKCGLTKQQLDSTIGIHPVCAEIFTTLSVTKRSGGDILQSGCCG
Kind of experiment: Binding affinity to NADPH-reduced rat recombinant TrxR1 U498C mutant after 30 mins by SDS-PAGE. The method, boiled down: as §1

In experiment [3] the test system is HepG2. Kind of experiment: Cytotoxicity against human HepG2 cells assessed as inhibition of proliferation after 48 hrs by MTT assay. The format is functional, cell-based. The note with it: HepG2, 48 h. (Tetrazolium dyes change colour on reduction, which living cells bring about.)
Experiment [4] concerns HL-60. Kind of experiment: Cytotoxicity against human HL60 cells assessed as inhibition of proliferation after 72 hrs by MTT assay. The format is functional, cell-based. The note with it: HL-60, 72 h.
Experiment [5] is described as follows: Cytotoxicity against human […] cells assessed as inhibition of proliferation after 48 hrs by MTT assay. The format is functional, cell-based.
Experiment [6] deals with HeLa. Kind of experiment: Cytotoxicity against human HeLa cells assessed as inhibition of proliferation after 48 hrs by MTT assay. The format is functional, cell-based.
Experiment [7] deals with HL-60. Kind of experiment: Cytotoxicity against human HL60 cells assessed as inhibition of proliferation after 48 hrs by MTT assay. The format is functional, cell-based. The note with it: HL-60, 48 h.

Active and inactive are the calls of the source. The calls are words filed in the database; no cut-off is given here.

Consider `Nc1ccc2c3c(cccc13)C(=O)N(CCCCCC(=O)Nc1ccc([As]3SCCCS3)cc1)C2=O`, for which the result in experiment [1] was inactive. For the same compound, in experiment [2], the result was Active.
With `O=[As][As+](=O)[O-]` (centres undefined) [ARSENIC TRIOXIDE], the IC50 (in general, the concentration that inhibits the measured activity by half) in experiment [3] is > 10 µM; in experiment [4], 5.7 µM; in experiment [5] it was > 10 µM; in experiment [6] it was > 10 µM; in experiment [7], 6.5 µM.
Turning to `Nc1ccc([As](=O)(O)O)cc1` [ARSANILIC ACID], the IC50 in experiment [3], in experiment [4], in experiment [5], in experiment [6] and in experiment [7] was > 10 µM throughout.
For `Nc1ccc2c3c(cccc13)C(=O)N(CCCCCC(=O)Nc1ccc([As](O)O)cc1)C2=O`, the result in experiment [1] and in experiment [2] was Active.
